pEC50, pIC50: −log10 of the molar value.
What was measured:
Cavia porcellus [1] = assay: Compound dose producing maximum increase in dP/dt, in anesthetized guinea pig during slow intravenous infusion of 12.8 uM solution.; type: functional
In short: (§1)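 Anesthetized guinea pigs with jugular vein cannula and tracheal intubation (spontaneous respiration); +dP/dt recorded. Compound dissolved in DMSO, diluted with physiological solution to 1% DMSO final, infused IV at 0.16 mL/min until death or up to 90 min. Starting infusate concentration was based on the atrial EC50. Doses for maximal inotropic effect and for death determined; ED80 taken from dose–response curves. Means ± SEM where possible.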

Cavia porcellus [2] = assay: Compound dose producing 80% of increase in dP/dt in anesthetized guinea pig during slow intravenous infusion of 12.8 uM solution.; type: functional; in short: as §1
Cavia porcellus [3] = organism: Cavia porcellus; assay: Concentration producing 50% of the maximal increase in the force of contraction in isolated guinea pig left atrium; type: functional; details: Cardiac atrium
In short: (§2)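 Isolated guinea pig atria in solution bubbled with 95% O2/5% CO2, field-stimulated by platinum electrodes at 1 Hz (1 ms square pulses, twice threshold voltage). After 60 min equilibration, cumulative concentrations added, each held until maximal response or arrhythmia.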

[4] = target: Sodium/potassium-transporting ATPase; assay: In vitro inhibitory concentration against dog kidney Na+/K+ ATPase; type: protein-complex assay, Canis lupus familiaris
In short: (§3)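 Na+,K+-ATPase isolated and purified from dog kidney. Inhibition measured as percent hydrolysis of 32P-ATP with versus without compound. […] Single-concentration entries report percent inhibition at the stated concentration. Compounds tested within 1–4 h of dissolution.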

Cavia porcellus [5] = assay: Compound dose producing maximum inotropic effect in anesthetized guinea pig during slow intravenous infusion of 12.8 uM solution.; type: functional; in short: as §1
Cavia porcellus [6] = assay: Compound dose causing lethality in anesthetized guinea pig during slow intravenous infusion of 12.8 uM solution.; type: toxicity, organism-based; details: in vivo; in short: as §1
[7] = Percent increase in force of contraction in vitro determined using electrically driven guinea pig left atrium.; type: functional; details: Cavia porcellus, Cardiac atrium; in short: as §2
Cavia porcellus [8] = assay: Compound dose causing lethality in anesthetized guinea pig during slow intravenous infusion of 51.2 uM solution.; type: toxicity, organism-based; details: in vivo; in short: as §1
[9] = In vitro maximum inotropic effect on contractile force of an electrically driven guinea pig left atrium.; type: functional, Cavia porcellus, Cardiac atrium; in short: as §2
Cavia porcellus [10] = assay: Compound dose producing maximum increase in dP/dt, in anesthetized guinea pig during slow intravenous infusion of 51.2 uM solution.; type: functional
In short: (§4)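 Anesthetized guinea pig; jugular vein cannula, trachea intubated, spontaneous respiration. After stabilization, compound in physiological solution with 1% DMSO (final) infused at 0.16 mL/min until death or up to 90 min. Infused concentration chosen from the paced guinea pig atria EC50. Read-out is +dP/dt. Doses for the maximal inotropic increase and for death were determined; ED80 (80% increase over basal) came from dose-response curves. Means ± SEM.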

Cavia porcellus [11] = assay: Compound dose producing maximum inotropic effect in anesthetized guinea pig during slow intravenous infusion of 51.2 uM solution.; type: functional; in short: as §4
Cavia porcellus [12] = assay: Compound dose producing 80% of increase in dP/dt in anesthetized guinea pig during slow intravenous infusion of 51.2 uM solution.; type: functional; in short: as §4
[13] = Compound at 100 uM was tested in vitro for the inhibition of dog kidney Na+/K+ ATPase; details: Canis lupus familiaris, target entry is the homologue from another species; in short: as §3
Cavia porcellus [14] = assay: Compound dose producing maximum inotropic effect in anesthetized guinea pig during slow intravenous infusion of 375 uM solution.; type: functional; in short: as §1
Cavia porcellus [15] = assay: Compound dose causing lethality in anesthetized guinea pig during slow intravenous infusion of 375 uM solution.; type: toxicity, organism-based; details: in vivo; in short: as §1
Cavia porcellus [16] = assay: Compound dose producing 80% of increase in dP/dt in anesthetized guinea pig during slow intravenous infusion of 375 uM solution.; type: functional; in short: as §1
Cavia porcellus [17] = assay: Compound dose producing maximum increase in dP/dt, in anesthetized guinea pig during slow intravenous infusion of 375 uM solution.; type: functional; in short: as §1
Cavia porcellus [18] = assay: Compound dose producing maximum increase in dP/dt, in anesthetized guinea pig during slow intravenous infusion of 41.4 uM solution.; type: functional; in short: as §1
Cavia porcellus [19] = assay: Compound dose producing maximum inotropic effect in anesthetized guinea pig during slow intravenous infusion of 41.4 uM solution.; type: functional; in short: as §1
Cavia porcellus [20] = assay: Compound dose causing lethality in anesthetized guinea pig during slow intravenous infusion of 41.4 uM solution.; type: toxicity, organism-based; details: in vivo; in short: as §1
Cavia porcellus [21] = assay: Compound dose producing 80% of increase in dP/dt in anesthetized guinea pig during slow intravenous infusion of 41.4 uM solution.; type: functional; in short: as §1
Cavia porcellus [22] = assay: Compound dose producing maximum inotropic effect in anesthetized guinea pig during slow intravenous infusion of 220 uM solution.; type: functional; in short: as §1
Cavia porcellus [23] = assay: Compound dose producing maximum increase in dP/dt, in anesthetized guinea pig during slow intravenous infusion of 220 uM solution.; type: functional; in short: as §1
Cavia porcellus [24] = assay: Compound dose producing 80% of increase in dP/dt in anesthetized guinea pig during slow intravenous infusion of 220 uM solution.; type: functional; in short: as §1
Cavia porcellus [25] = assay: Compound dose causing lethality in anesthetized guinea pig during slow intravenous infusion of 220 uM solution.; type: toxicity, organism-based; details: in vivo; in short: as §1
Cavia porcellus [26] = assay: Compound dose producing 80% of increase in dP/dt in anesthetized guinea pig during slow intravenous infusion of 11.0 uM solution.; type: functional; in short: as §1
Cavia porcellus [27] = assay: Compound dose producing maximum increase in dP/dt, in anesthetized guinea pig during slow intravenous infusion of 11.0 uM solution.; type: functional; in short: as §1
Cavia porcellus [28] = assay: Compound dose causing lethality in anesthetized guinea pig during slow intravenous infusion of 11.0 uM solution.; type: toxicity, organism-based; details: in vivo; in short: as §1
Cavia porcellus [29] = assay: Compound dose producing maximum inotropic effect in anesthetized guinea pig during slow intravenous infusion of 11.0 uM solution.; type: functional; in short: as §1
Cavia porcellus [30] = assay: Compound dose producing maximum increase in dP/dt, in anesthetized guinea pig during slow intravenous infusion of 1000 uM solution.; type: functional; in short: as §1
Cavia porcellus [31] = assay: Compound dose producing maximum inotropic effect in anesthetized guinea pig during slow intravenous infusion of 1000 uM solution.; type: functional; in short: as §1
Cavia porcellus [32] = assay: Compound dose causing lethality in anesthetized guinea pig during slow intravenous infusion of 1000 uM solution.; type: toxicity, organism-based; details: in vivo; in short: as §1
Cavia porcellus [33] = assay: Compound dose producing 80% of increase in dP/dt in anesthetized guinea pig during slow intravenous infusion of 1000 uM solution.; type: functional; in short: as §1

CC(/C=N/OCCN)=C\[C@H]1CC[C@]2(O)[C@@H]3CC[C@@H]4C[C@@H](O)CC[C@]4(C)[C@H]3CC[C@]12C.O=C(O)/C=C/C(=O)O
Emax (Cavia porcellus [1]): 152% | ED80 (Cavia porcellus [2]): 0.128 µM/kg | pEC50 (Cavia porcellus [3]): 7.15 | pIC50 [4]: 7.52 | Emax (Cavia porcellus [5]): 0.201 µM/kg | LD (Cavia porcellus [6]): 0.292 µM/kg | Emax [7]: 115%

C[C@H]1O[C@@H](O[C@H]2[C@@H](O)C[C@H](O[C@H]3[C@@H](O)C[C@H](O[C@H]4CC[C@@]5(C)[C@H](CC[C@@H]6[C@@H]5C[C@@H](O)[C@]5(C)[C@@H](C7=CC(=O)OC7)CC[C@]65O)C4)O[C@@H]3C)O[C@@H]2C)C[C@H](O)[C@@H]1O [DIGOXIN]
LD (Cavia porcellus [8]): 1.25 µM/kg | Concentration giving maximal inotropic effect [9]: 1 µM | pEC50 (Cavia porcellus [3]): 6.42 | Emax (Cavia porcellus [10]): 167% | dose to obtain Emax (Cavia porcellus [11]): 0.576 µM/kg | ED80 (Cavia porcellus [12]): 0.205 µM/kg | Emax [7]: 184%

CN(C)CCON(C)C[C@H]1CC[C@]2(O)[C@@H]3CC[C@@H]4C[C@@H](O)CC[C@]4(C)[C@H]3CC[C@]12C
pIC50 [4]: < 4.00 | inhibition [13]: 20%

CC(/C=N/OCCCN)=C\[C@H]1CC[C@]2(O)[C@@H]3CC[C@@H]4C[C@@H](O)CC[C@]4(C)[C@H]3CC[C@]12C.O=C(O)C(=O)O
Emax (Cavia porcellus [14]): 0.884 µM/kg | pEC50 (Cavia porcellus [3]): 6.77 | LD (Cavia porcellus [15]): 1.67 µM/kg | pIC50 [4]: 6.70 | ED80 (Cavia porcellus [16]): 0.447 µM/kg | Emax [7]: 90% | Emax (Cavia porcellus [17]): 99%

CCCO/N=C/C(C)=C/[C@H]1CC[C@]2(O)[C@@H]3CC[C@@H]4C[C@@H](O)CC[C@]4(C)[C@H]3CC[C@]12C
pIC50 [4]: < 5.00 | inhibition [13]: 40%

C[C@]12CC[C@H](O)C[C@H]1CC[C@@H]1[C@@H]2CC[C@]2(C)[C@@H](/C=N/OCCCN)CC[C@]12O.O=C(O)C(=O)O
Emax (Cavia porcellus [18]): 163% | Emax (Cavia porcellus [19]): 0.435 µM/kg | pEC50 (Cavia porcellus [3]): 6.74 | pIC50 [4]: 7.70 | LD (Cavia porcellus [20]): 0.663 µM/kg | ED80 (Cavia porcellus [21]): 0.24 µM/kg | Emax [7]: 126%

CONCCC[C@H]1CC[C@]2(O)[C@@H]3CC[C@@H]4C[C@@H](O)CC[C@]4(C)[C@H]3CC[C@]12C
pIC50 [4]: < 4.00 | inhibition [13]: 40%

CN(C)CCO/N=C\CC[C@H]1CC[C@]2(O)[C@@H]3CC[C@@H]4C[C@@H](O)CC[C@]4(C)[C@H]3CC[C@]12C.O=C(O)C(=O)O
Emax (Cavia porcellus [22]): 3.65 µM/kg | pEC50 (Cavia porcellus [3]): 6.19 | pIC50 [4]: 7.00 | Emax (Cavia porcellus [23]): 132% | ED80 (Cavia porcellus [24]): 0.814 µM/kg | LD (Cavia porcellus [25]): 7.83 µM/kg | Emax [7]: 150%

CN(C)CCO/N=C/C=C/[C@H]1CC[C@]2(O)[C@@H]3CC[C@@H]4C[C@@H](O)CC[C@]4(C)[C@H]3CC[C@]12C.O=C(O)C(=O)O
Concentration giving maximal inotropic effect [9]: 0.3 µM | pEC50 (Cavia porcellus [3]): 7.24 | ED80 (Cavia porcellus [26]): 0.185 µM/kg | pIC50 [4]: 7.52 | Emax (Cavia porcellus [27]): 110% | LD (Cavia porcellus [28]): 0.385 µM/kg | Emax (Cavia porcellus [29]): 0.275 µM/kg | Emax [7]: 191%

C[C@]12CC[C@H](O)C[C@H]1CC[C@@H]1[C@@H]2CC[C@]2(C)[C@@H](/C=N/OCCCCN)CC[C@]12O.O=C(O)C(=O)O
Emax (Cavia porcellus [30]): 148% | pEC50 (Cavia porcellus [3]): 5.54 | pIC50 [4]: 6.30 | Emax (Cavia porcellus [31]): 5.03 µM/kg | LD (Cavia porcellus [32]): 14.8 µM/kg | ED80 (Cavia porcellus [33]): 1.41 µM/kg | Emax [7]: 92%

Reference: ChEMBL document CHEMBL1133742, “17beta-O-Aminoalkyloximes of 5beta-androstane-3beta,14beta-diol with digitalis-like activity: synthesis, cardiotonic activity, structure-activity relationships, and molecular modeling of the Na(+),K(+)-ATPase receptor” (J Med Chem, 2000)
